S100A4 inh HTS: inhibitors of human S100A4 binding to myosin IIA peptide | P26447 | S100A4/TAMRA-MyoIIA peptide fluorescence polarization | inhibition, % at 10.7 µM | hit rate 0.14% among 360,000 | AID 652163;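 active = mean inhibition of at least 70% across replicates, with every replicate also reaching that level; inconclusive = mean inhibition reaches 70% but some replicates fall short; inactive = mean inhibition below 70%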
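System – human S100A4 monomer protein, biochemical binding assay · Buffer or medium – Calcium-containing HEPES buffer, pH 7.2 · Timing – 5 min between mix addition and reading · Also added – TAMRA-labelled myosin IIA heavy-chain peptide probe, 5 nM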
DENV2 CPE rescue: protects cells from dengue virus 2 cytopathic effect; DENV2-infected cells, cytopathic effect rescue, plate reader; CPE inhibition, % at 9.99 µM; AID 651640; hit rate 1.7% among 350,000; in the data active = CPE inhibition above about 20%, passing the limit was not always enough; inconclusive = no clear call, values can overlap the other calls; tested in BHK-21 cells;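 also: 0% = median of neutral control wells and 100% = median of positive control wells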
MLL AF4-AF9 inh: inhibitors of human MLL-AF4/AF9 interaction. hit rate 0.47% among 350,000. inhibition, % at 10 µM. P42568. AlphaScreen, biotin-AF4 peptide binding to FLAG-AF9;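 active = every replicate reaching a set inhibition limit, whatever the replicate mean, cut at about 25% in these data; inconclusive = mean inhibition reaches that limit but some replicates miss it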;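 also: 0% = plate neutral control median and 100% = total signal loss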
Target sequence (P42568 whole entry, looked up): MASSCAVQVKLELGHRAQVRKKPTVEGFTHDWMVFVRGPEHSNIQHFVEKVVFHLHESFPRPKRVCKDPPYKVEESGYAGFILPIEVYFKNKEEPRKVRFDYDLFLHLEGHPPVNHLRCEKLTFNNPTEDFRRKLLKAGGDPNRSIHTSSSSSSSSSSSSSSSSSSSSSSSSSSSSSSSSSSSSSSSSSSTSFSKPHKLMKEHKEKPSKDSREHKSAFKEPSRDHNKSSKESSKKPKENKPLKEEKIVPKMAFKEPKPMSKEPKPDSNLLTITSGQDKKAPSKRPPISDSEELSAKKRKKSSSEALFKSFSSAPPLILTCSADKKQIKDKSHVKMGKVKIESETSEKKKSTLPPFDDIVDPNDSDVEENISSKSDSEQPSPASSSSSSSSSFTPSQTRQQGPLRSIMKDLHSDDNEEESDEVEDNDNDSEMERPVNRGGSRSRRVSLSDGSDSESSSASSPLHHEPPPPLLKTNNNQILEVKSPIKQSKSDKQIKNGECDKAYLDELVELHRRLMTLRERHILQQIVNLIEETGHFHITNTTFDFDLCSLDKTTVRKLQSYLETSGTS
PfHsp90 yeast 2: reduces growth (ATP signal) of yeast expressing P. falciparum Hsp90; S. cerevisiae expressing PfHsp90, BacTiter-Glo ATP, 48 h; yeast lacking PDR1 and PDR3 efflux regulators; inhibition, % at 9.4 µM; hit rate 0.32% among 310,000;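 active = every replicate shows inhibition above about 80%, whatever the replicate mean, limit read from the data; inconclusive = mean inhibition reaches the set limit but some replicate falls short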;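 also: 0% = DMSO neutral controls and 100% = 20 µM radicicol positive controls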
Cneo AK release: Cryptococcus neoformans lysis via adenylate kinase release. C. neoformans lysis, adenylate kinase release luminescence, 4 h; normalised: neutral wells 0, clomiphene wells 100. lysis activity, % at 15 µM. hit rate 0.2% among 360,000;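 active = mean lysis activity across replicates of at least 80%, whatever share of replicates individually reach that level; inactive = mean lysis activity below 80%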
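Material: C. neoformans cells; Schedule: 4 h static compound exposure, 37 °C, read 1 h post-reagent; Measured by: adenylate kinase release luminescence; Read-out: signal increase indicating cell lysis; Controls: Clomiphene as positive lysis control.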
Ecoli rRNA inh: inhibits bacterial ribosomal RNA function over humanized ribosomes | GFP signal change (wild-type ribosome), % (no concentration beside the values) | hit rate 1.6% among 350,000 | E. coli WT GFP vs humanized-ribosome RFP mutants, fluorescence, 24 h; active compounds read low; DMSO median 0, no signal -100;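 active = significant combined selectivity score with lowered wild-type GFP, culture density cut under 30%, mutant RFP and density less affected; inactive = any of these conditions unmet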
Starred values were filed as active, the others as inactive; ? = inconclusive; · = no result shown; ! = a repeat was not active. An excerpt weighted towards active compounds, which were near 3.2% of everything screened.

SMILES	S100A4 inh HTS	DENV2 CPE rescue	MLL AF4-AF9 inh	PfHsp90 yeast 2	Cneo AK release	Ecoli rRNA inh
C[C@H](CO)N1C[C@H](C)[C@@H](CN(C)C(=O)C2CC2)Oc2cc(Br)ccc2S1(=O)=O	9	-4	-1	·	-1	6
O=C(NCCN1CCCC1)[C@H]1[C@H](CO)[C@H]2Cn3c(cccc3=O)[C@@H]1N2C(=O)NC1CCCC1	39	23*	-3	·	·	2
C[C@@H]1CCCCO[C@@H](CN(C)CC2CCCCC2)[C@H](C)CN([C@H](C)CO)C(=O)c2cc(NC(=O)NC3CCCCC3)ccc2O1	·	?	·	·	42	5
CN(C)C(=O)c1cccc(-c2ccc3c(c2)[C@@H]2[C@@H](CCN2C(=O)c2cccc(F)c2)[C@H](CO)N3C)c1	4	39*	2	·	-2	-3
Oc1cccc(NC(=S)N=Nc2c(O)[nH]c3ccccc23)c1	-2	13	·	-11	-5	-54*
C[C@H]1CCCCO[C@H](CN(C)C(=O)Nc2ccc(F)cc2)[C@@H](C)CN([C@@H](C)CO)C(=O)c2cc(NS(=O)(=O)c3ccc(F)cc3)ccc2O1	·	27*	·	·	0	-3
O=C(CSc1nc2ccccc2c(=O)n1-c1ccc(F)cc1F)NC1CC1	0	-2	5	·	1	5
C[C@H](CO)N1C[C@H](C)[C@@H](CN(C)C(=O)Nc2ccc3c(c2)OCO3)OCCCC[C@H](C)Oc2ccc(NC(=O)Nc3ccccc3)cc2C1=O	4	6	1	·	0	-2
C[C@H]1CN([C@@H](C)CO)C(=O)CCCn2nncc2CO[C@@H]1CN(C)Cc1cccc(C(F)(F)F)c1	-4	?	2	·	0	-2
O=C(N[C@@H]1CC[C@H](CCNS(=O)(=O)Cc2ccccc2)O[C@@H]1CO)c1ccc2c(c1)OCO2	10	22*	-2	·	-1	2
C[C@@H]1CN([C@H](C)CO)C(=O)c2cc(N(C)C)ccc2O[C@@H]1CN(C)Cc1ccc(-c2ccccc2)cc1	-2	0	47*	·	2	-6
Cc1ccc(-c2ccc3c(c2)O[C@@H](CN(C)Cc2ccncc2)[C@H](C)CN([C@@H](C)CO)S3(=O)=O)cc1	0	?	-3	·	-1	-12
Cc1cc2ncn(/N=C/c3ccc([N+](=O)[O-])s3)c2cc1C	·	·	·	-53	·	·
O=C(C[C@@H]1C[C@@H]2c3cc(NC(=O)c4ccc5c(c4)OCO5)ccc3O[C@@H]2[C@H](CO)O1)NCc1cccnc1	-12	-4	0	·	-4	-1
CC(C)[C@H]1C(=O)N[C@H](c2ccccc2)CC=CC[C@@H](C)Oc2ccccc2C(=O)N1C (mixture of isomers)	·	·	·	·	·	-3
COc1cccc(S(=O)(=O)N(C)C[C@@H]2Oc3ncc(-c4cccc(F)c4)cc3C(=O)N([C@H](C)CO)C[C@@H]2C)c1	25	0	2	·	112*	3
CN(C)c1ccc(C=c2c3ccccc3n3c2cc(-c2ccc(Cl)cc2)[n+]3C)cc1	9	20	58*	-10	·	-40
C[C@@H]1CN([C@H](C)CO)C(=O)c2cc(C3=CCCC3)cnc2O[C@H]1CN(C)C(=O)c1ccc2c(c1)OCO2	-5	-3	-1	·	1	2
Cc1ccc(S(=O)(=O)N(C)C)cc1NC(=O)COC(=O)C1CCCC1	-4	34*	6	-3	-1	6
COc1cccc(NC(=O)C[C@H]2CC[C@@H]3[C@@H](COc4ccc(NC(=O)C5CCCCC5)cc4C(=O)N3C)O2)c1	40	33*	1	·	-2	-6
O=C(CN1CCOCC1)NCC[C@@H]1CC[C@H](NC(=O)c2ccc3c(c2)OCO3)[C@@H](CO)O1	4	22*	1	·	-3	3
Cc1ccc(S(=O)(=O)N(C)C)cc1NC(=O)COC(=O)CCC1CCCC1	-13	5	-3	·	·	6
CN1Cc2c(N3CCOCC3)nc3sc(C(=O)c4ccccc4)c(N)c3c2CC1(C)C	-1	12	·	-16	·	-36*
Cc1nc(C)c(C(=O)O)c(-c2ccsc2)c1C(=O)O	-5	-2	-2	·	0	12
CC1=CC(C)(C)N(C(=O)CSc2nnc(N)s2)c2cc(C)c(C)cc21	·	·	·	14	0	·
SMILES	S100A4 inh HTS	DENV2 CPE rescue	MLL AF4-AF9 inh	PfHsp90 yeast 2	Cneo AK release	Ecoli rRNA inh
CO[C@@H]1CN(C)C(=O)c2ccc(NC(=O)c3cnccn3)cc2OC[C@H](C)N(C)C[C@H]1C	·	·	·	·	-1	1
O=C(N/N=C/c1cccc([N+](=O)[O-])c1)c1ccc2c(c1)OCCO2	·	·	·	·	-3	·
CN(C)CC(=O)Nc1ccc2c(c1)[C@@H]1C[C@@H](CC(=O)NCc3ccccn3)O[C@H](CO)[C@@H]1O2	-3	2	-2	·	-5	2
COc1cccc(/C=N/NC(=O)N/N=C/c2cccc(OC)c2O)c1O	6	?	3	-8	0	-31*
CCOC(=O)c1ccc(NC(=O)CNNC(=O)COc2ccccc2C)cc1	-5	-6	-2	-15	-1	-29*
CCNC(=O)C[C@@H]1CC[C@@H]2[C@H](COC[C@H](O)CN2Cc2ccc(Cl)c(Cl)c2)O1	-6	-8	0	·	46	-8
CC(C)CC#Cc1cnc2c(c1)C(=O)N([C@@H](C)CO)C[C@@H](C)[C@@H](CN(C)S(=O)(=O)c1cn(C)cn1)O2	11	-1	-5	·	0	5
C#Cc1ccc([C@@H]2C=C(C(=O)NCc3nc4ccccc4[nH]3)O[C@H](OCC)[C@H]2CCCO)cc1	-3	22*!	-8	5	-2	-8
CC(C)CN1C(=O)CN(S(C)(=O)=O)CC1(C)C(=O)NC(C)C (stereo not drawn)	-4	27*	·	·	·	·
O=C(NCC1CCCCC1)[C@@H]1[C@@H](CO)[C@@H]2Cn3c(ccc(-c4ccccc4)c3=O)[C@H]1N2	-6	0	0	·	-3	-3
COc1cc2sc(-c3ccccc3OC)c(-c3ccc(O)cc3)c2cc1OC	-23	-6	-21	-30	-1	-5
Cc1ccc(C(=O)NCCc2ccc(S(=O)(=O)N3CCCC3)cc2)cc1	8	1	0	13	-16	-7
CC(C)[N+]1=C2C=CC=CC=C2SC12C([N+](=O)[O-])=CC(=[N+]([O-])[O-])C=C2[N+](=O)[O-] (stereo not drawn)	-9	8	29*	-9	4	8
COc1cc(N/N=C(\C)c2ccc(O)c(C)c2)nc(-c2ccccc2)n1	2	·	2	-12	·	-37*
COc1ccc(-c2cn3cc(C)ccc3n2)cc1Br	-1	·	11	3	·	-2
COc1ccc2c3c([nH]c2c1)[C@H](CO)N(CC1CC1)CC31CCN(Cc2ccccc2F)CC1	·	-34	16	·	·	-4

Bioassay records as filed in PubChem.
